Converted amounts (≈) assume the structure as drawn.
Legend:
[1] = Selectivity index, ratio of CI50 for human HepG2 cells to MIC100 for Mycobacterium tuberculosis H37Rv 331/88
[2] = tested on: Mycobacterium kansasii; assay: Antimycobacterial activity against Mycobacterium kansasii 6509/96 after 21 days; assay type: functional; settings: 6509/96, 504 h
Method in brief: (§1)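 Šula's semisynthetic medium micromethod at 37 °C, read after 7, 14 and 21 days. The 1.0 McFarland suspension was diluted 10^-4. MIC determined. 6509/96 is a clinical isolate.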

[3] = tested on: Mycobacterium tuberculosis; assay: Antimycobacterial activity against Mycobacterium tuberculosis H37Rv 331/88 after 21 days; assay type: functional; settings: H37Rv 331/88, 504 h
[4] = tested on: Mycobacterium kansasii; assay: Antimycobacterial activity against Mycobacterium kansasii 235/80 after 7 days; assay type: functional; settings: 235/80, 168 h; method in brief: as §1
[5] = tested on: Mycobacterium kansasii; assay: Antimycobacterial activity against Mycobacterium kansasii 235/80 after 14 days; assay type: functional; settings: 235/80, 336 h; method in brief: as §1
[6] = tested on: Mycobacterium kansasii; assay: Antimycobacterial activity against Mycobacterium kansasii 6509/96 after 14 days; assay type: functional; settings: 6509/96, 336 h; method in brief: as §1
[7] = tested on: Mycobacterium kansasii; assay: Antimycobacterial activity against Mycobacterium kansasii 235/80 after 21 days; assay type: functional; settings: 235/80, 504 h; method in brief: as §1
[8] = tested on: HepG2; assay: Cytotoxicity against human HepG2 cells after 24 hrs […]; assay type: cell-based; settings: HepG2, 24 h
[9] = tested on: Mycobacterium avium; assay: Antimycobacterial activity against Mycobacterium avium 330/80 after 14 days; assay type: functional; settings: 330/80, 336 h
[10] = tested on: Mycobacterium tuberculosis; assay: Antimycobacterial activity against Mycobacterium tuberculosis H37Rv 331/88 after 14 days; assay type: functional; settings: H37Rv 331/88, 336 h
[11] = tested on: Mycobacterium avium; assay: Antimycobacterial activity against Mycobacterium avium 330/80 after 21 days; assay type: functional; settings: 330/80, 504 h
[12] = tested on: Mycobacterium kansasii; assay: Antimycobacterial activity against Mycobacterium kansasii 6509/96 after 7 days; assay type: functional; settings: 6509/96, 168 h; method in brief: as §1

| SMILES | Selectivity Index [1] | MIC [2] [µM] | MIC [3] [µM] | MIC [4] [µM] | MIC [5] [µM] | MIC [6] [µM] | MIC [7] [µM] | IC50 [8] [µM] | MIC [9] [µM] | MIC [10] [µM] | MIC [11] [µM] | MIC [12] [µM] |
| --- | --- | --- | --- | --- | --- | --- | --- | --- | --- | --- | --- | --- |
| O=C(Nc1cc(C(F)(F)F)cc(C(F)(F)F)c1)c1cccc([N+](=O)[O-])c1O | 0.925 | 32 (≈ 12.6 µg/mL) | 8 (≈ 3.15 µg/mL) | 16 (≈ 6.31 µg/mL) | 32 (≈ 12.6 µg/mL) | 32 (≈ 12.6 µg/mL) | 32 (≈ 12.6 µg/mL) | 7.4 | 125 (≈ 49.3 µg/mL) | 8 (≈ 3.15 µg/mL) | 125 (≈ 49.3 µg/mL) | 32 (≈ 12.6 µg/mL) |
| O=C(Nc1ccc(Cl)c(Cl)c1)c1cccc([N+](=O)[O-])c1O | 0.184 | 62.5 (≈ 20.4 µg/mL) | 32 (≈ 10.5 µg/mL) | 32 (≈ 10.5 µg/mL) | 62.5 (≈ 20.4 µg/mL) | 62.5 (≈ 20.4 µg/mL) | 62.5 (≈ 20.4 µg/mL) | 5.9 | 250 (≈ 81.8 µg/mL) | 16 (≈ 5.23 µg/mL) | 250 (≈ 81.8 µg/mL) | 62.5 (≈ 20.4 µg/mL) |

— ChEMBL document CHEMBL3627671, “Novel derivatives of nitro-substituted salicylic acids: Synthesis, antimicrobial activity and cytotoxicity” (Bioorg Med Chem, 2015)
